Reference: ChEMBL document CHEMBL3272280, “Prostaglandin isosteres. 1. (8-Aza-, 8,10-diaza-, and 8-aza-11-thia)-9-oxoprostanoic acids and their derivatives” (J Med Chem, 1977)

Legend:
[1] = Retardation factor, Rf of the compound; assay type: physicochemical
How it was run: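 Thin-layer chromatography on SiO2 plates; eluent A, CHCl3-CH3OH-HOAc (98:1:1), other eluents as designated.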

Rattus norvegicus = organism: Rattus norvegicus; test: Displacement of [3H-PGE1] from Sprague-Dawley rat kidney prostaglandin receptor after 60 mins by scintillation counting analysis
How it was run: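 Kidney plasma membrane binding fraction from male rats (120-150 g); 125 μg of it incubated with 0.4 ng [3H]-PGE1 and test compound, 60 min, 37 °C. Diluted with 0.01 M Tris HCl-saline pH 7.5, bound label collected by filtration, rinsed, counted by liquid scintillation. Duplicate runs at each of three concentrations.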

Mus musculus [2] = organism: Mus musculus; test: Binding affinity to prostaglandin receptor in Charles River CD-1 mouse ovary assessed as increase in cAMP accumulation using [8-14C]adenine at 25 ug/ml after 30 mins relative to control; assay type: tissue-based; settings: Female gonad
How it was run: (§1)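 Virgin female mice over 70 days old; three ovaries per tube (15-25 mg), denuded of fat, preincubated 60 min at 37 °C in aerated Krebs-Ringer phosphate buffer pH 7.2 with 1 μCi [8-14C]adenine to label ATP. Then 0.2 mL 0.05 M theophylline in 0.15 M NaCl plus compound in 0.1 mL Me2SO added; 30 min, 37 °C. TCA stop, homogenization, [14C]-cAMP isolated including paper chromatography.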

Mus musculus [3] = organism: Mus musculus; test: Binding affinity to prostaglandin receptor in Charles River CD-1 mouse ovary assessed as increase in cAMP accumulation using [8-14C]adenine at 100 ug/ml after 30 mins relative to control; assay type: tissue-based; settings: Female gonad; how it was run: as §1
Mus musculus [4] = organism: Mus musculus; test: Binding affinity to prostaglandin receptor in Charles River CD-1 mouse ovary assessed as increase in cAMP accumulation using [8-14C]adenine at 200 ug/ml after 30 mins relative to control; assay type: tissue-based; settings: Female gonad; how it was run: as §1
Mus musculus [5] = organism: Mus musculus; test: Binding affinity to prostaglandin receptor in Charles River CD-1 mouse ovary assessed as increase in cAMP accumulation using [8-14C]adenine at 1 ug/ml after 30 mins relative to control; assay type: tissue-based; settings: Female gonad; how it was run: as §1
Mus musculus [6] = organism: Mus musculus; test: Binding affinity to prostaglandin receptor in Charles River CD-1 mouse ovary assessed as increase in cAMP accumulation using [8-14C]adenine at 50 ug/ml after 30 mins relative to control; assay type: tissue-based; settings: Female gonad; how it was run: as §1
Mus musculus [7] = organism: Mus musculus; test: Binding affinity to prostaglandin receptor in Charles River CD-1 mouse ovary assessed as increase in cAMP accumulation using [8-14C]adenine at 10 ug/ml after 30 mins relative to control; assay type: tissue-based; settings: Female gonad; how it was run: as §1
Mus musculus [8] = organism: Mus musculus; test: Binding affinity to prostaglandin receptor in Charles River CD-1 mouse ovary assessed as increase in cAMP accumulation using [8-14C]adenine at 0.1 ug/ml after 30 mins relative to control; assay type: tissue-based; settings: Female gonad; how it was run: as §1
Mus musculus [9] = organism: Mus musculus; test: Binding affinity to prostaglandin receptor in Charles River CD-1 mouse ovary assessed as increase in cAMP accumulation using [8-14C]adenine at 0.01 ug/ml after 30 mins relative to control; assay type: tissue-based; settings: Female gonad; how it was run: as §1
Mus musculus [10] = organism: Mus musculus; test: Binding affinity to prostaglandin receptor in Charles River CD-1 mouse ovary assessed as increase in cAMP accumulation using [8-14C]adenine at 0.05 ug/ml after 30 mins relative to control; assay type: tissue-based; settings: Female gonad; how it was run: as §1
[11] = Dissociation constant, pKa of the compound; assay type: physicochemical

| SMILES | Rf [1] | Activity (Rattus norvegicus) | fold change (FC) (Mus musculus [2]) | fold change (FC) (Mus musculus [3]) | fold change (FC) (Mus musculus [4]) | fold change (FC) (Mus musculus [5]) | fold change (FC) (Mus musculus [6]) | fold change (FC) (Mus musculus [7]) | fold change (FC) (Mus musculus [8]) | fold change (FC) (Mus musculus [9]) | fold change (FC) (Mus musculus [10]) | pKa [11] |
| --- | --- | --- | --- | --- | --- | --- | --- | --- | --- | --- | --- | --- |
| CCCCCCCCc1c[nH]c(=O)n1CCCCCCC(=O)O | 0.84 | 19.6 µgequiv | 5 | 9 | – | – | – | – | – | – | – | – |
| CCCCCC(O)CCCC(CCCCCCC(=O)O)C(C)=O (configuration not stated) | – | 833 ngequiv | 14 | 23 | 16 | 2 | 16 | 11 | – | – | – | – |
| CCCCCC(O)CCCC(CCCCCCC(=O)O)S(C)(=O)=O (configuration not stated) | – | – | 27 | 38 | – | 14 | – | 24 | 2 | – | – | – |
| CCCCC[C@H](O)/C=C/[C@H]1[C@H](O)CC(=O)[C@@H]1CCCCCCC(=O)O | – | 1 ngequiv | 62 | 62 | – | 54 | – | 60 | 29 | 8 | 25 | – |
| CCCCC[C@H](O)CC[C@H]1CCC(=O)[C@@H]1CCCCCCC(=O)O | – | – | 26 | – | – | 10 | 19 | 25 | – | – | – | – |
| CCCCCC(O)CCC1CCC(=O)N1CCCCCCC(=O)O (mixture of isomers) | 0.15 | 4.6 µgequiv | 8 | 18 | – | 0.9 | – | – | – | – | – | 5.25 |
| CCCCCC(O)CCC1SCC(=O)N1CCCCCCC(=O)O (mixture of isomers) | 0.12 | 0.39 µgequiv | 8 | 25 | – | 1.4 | – | – | – | – | – | – |
| CCCCCCCCC1C(=O)NC(=O)N1CCCCCCC(=O)O (racemic) | 0.2 | 5 µgequiv | 3 | 6 | – | – | – | – | – | – | – | – |

Further lines, results first:

| Rf [1] | Activity (Rattus norvegicus) | fold change (FC) (Mus musculus [2]) | fold change (FC) (Mus musculus [3]) | fold change (FC) (Mus musculus [4]) | fold change (FC) (Mus musculus [5]) | fold change (FC) (Mus musculus [6]) | fold change (FC) (Mus musculus [7]) | fold change (FC) (Mus musculus [8]) | fold change (FC) (Mus musculus [9]) | fold change (FC) (Mus musculus [10]) | pKa [11] | SMILES |
| --- | --- | --- | --- | --- | --- | --- | --- | --- | --- | --- | --- | --- |
| 0.24 | 0.06 µgequiv | 27 | 37 | – | 5 | – | 23 | – | – | – | – | CCCCCC(O)CCC1N(CCCCCCC(=O)O)C(=O)CS1(=O)=O (mixture of isomers) |
| 0.13 | – | 2 | 7 | – | – | – | – | – | – | – | – | O=C(O)CCCCCCN1C(=O)CS(=O)(=O)C1CCC(O)COc1ccc(F)cc1 (mixture of isomers) |
| 0.25 | 8.3 µgequiv | 8 | 13 | – | 0.7 | – | – | – | – | – | – | CCCCCCCCC1CCC(=O)N1CCCCCCC(=O)O (racemic) |
